Published values gathered from unrelated publications.
Protocols differ between the studies behind these lines.
Organism: Escherichia coli
Read-out: microbial growth

CC1(C)S[C@@H]2[C@H](NC(=O)[C@H](N)c3ccccc3)C(=O)N2[C@H]1C(=O)O  MIC (24 h): 5 to 10 µM
O=C(C=Cc1ccc(O)c(O)c1)OCCc1ccccc1  MIC (broth dilution; ATCC25922): 32 µg/mL
Cc1nn(-c2ccccc2)c2c1C(c1ccc(N(C)C)cc1)N(C(=O)c1ccncc1)N2 (stereo not drawn)  MIC (MTCC739; 24 h): > 100 µg/mL
CC(O)CSc1nnc(COc2ccc(Cl)cc2Br)n1-c1ccccc1 (stereo not drawn)  MIC: 20500 µg/mL
CN(C)c1cc(NC(=O)CNC(C)(C)C)c(O)c2c1C[C@H]1C[C@H]3[C@H](N(C)C)C(O)=C(C(N)=O)C(=O)[C@@]3(O)C(O)=C1C2=O  MIC (broth dilution): ≤ 0.06 µg/mL
Cc1ccccc1NC(=O)C=Cc1ccc(O)c(O)c1  MIC (broth dilution; ATCC25922): 4 µg/mL
C[C@H]1COc2c(N3CCN(C)CC3)c(F)cc3c(=O)c(C(=O)O)cn1c23  MIC (BW25113): 0.16 µg/mL
CC1(C)S[C@@H]2[C@H](NC(=O)[C@H](N)c3ccc(O)cc3)C(=O)N2[C@H]1C(=O)O  MIC (broth dilution): ≤ 0.06 µg/mL
Cc1nn(-c2ccccc2)c2c1C(c1c[nH]c3ccccc13)N(C(=O)c1ccncc1)N2 (stereo not drawn)  MIC (MTCC739; 24 h): > 100 µg/mL
CC(C)(C)OC(=O)N[C@H]1CCN(c2cc(C(=O)NCC(=O)O)ccc2NC(=O)c2cc(Br)c(Br)[nH]2)C1  MIC (broth dilution; ATCC25922): > 32 µg/mL
COc1ccc(C2c3c(C)nn(-c4ccccc4)c3NN2C(=O)c2ccncc2)cc1 (stereo not drawn)  MIC (MTCC739; 24 h): 32 µg/mL
Cc1[nH]c(C(=O)Nc2ccc(C(=O)NCc3n[nH]c(=O)o3)cc2N2CCN(C(=O)OC(C)(C)C)CC2)c(Cl)c1Cl  MIC (broth dilution; ATCC25922): > 32 µg/mL
CC(O)CSc1nnc(Cn2cnc3c2c(=O)n(C)c(=O)n3C)n1-c1ccccc1 (stereo not drawn)  MIC: 15000 µg/mL
CC1CCC(C(C)C)C(OC(=O)C=Cc2ccc(O)c(O)c2)C1 (stereo not drawn)  MIC (broth dilution; ATCC25922): 2 µg/mL
Cc1[nH]c(C(=O)Nc2ccc(C(=O)NCC(=O)O)cc2N2CCN(C(=O)OC(C)(C)C)CC2)c(Cl)c1Cl  MIC (broth dilution; ATCC25922): > 32 µg/mL
CC1(C)S[C@@H]2[C@H](NC(=O)[C@H](N)c3ccccc3)C(=O)N2[C@H]1C(=O)O  MIC (broth dilution; ATCC25922): 4 µg/mL
NCC[C@H](O)C(=O)N[C@@H]1C[C@H](N)[C@@H](O[C@H]2O[C@H](CN)[C@@H](O)[C@H](O)[C@H]2O)[C@H](O)[C@H]1O[C@H]1O[C@H](CO)[C@@H](O)[C@H](N)[C@H]1O  MIC (broth dilution): ≤ 1 µg/mL
CC(C)(O/N=C(\C(=O)N[C@@H]1C(=O)N2C(C(=O)[O-])=C(C[n+]3ccccc3)CS[C@H]12)c1csc(N)n1)C(=O)O  MIC (broth dilution; ATCC25922; 20 h): < 0.5 µg/mL
COc1cc(Cc2cnc(N)nc2N)cc(OC)c1OC  MIC (broth dilution; ATCC25922): 8 µg/mL
C[C@@H](O)[C@H]1C(=O)N2C(C(=O)O)=C(SCCNC=N)C[C@H]12  MIC (broth dilution): ≤ 0.06 µg/mL
Cc1[nH]c(C(=O)Nc2ccc(-c3n[nH]c(=O)o3)cc2N2CCC[C@H](N)C2)c(Cl)c1Cl.Cl  MIC (broth dilution; ATCC25922): 16 µg/mL
O=C(O)c1cn(C2CC2)c2cc(N3CCNCC3)c(F)cc2c1=O  MIC (MTCC739; 24 h): 32 µg/mL
Cc1[nH]c(C(=O)Nc2ccc(C(=O)NCC(=O)O)cc2N2CC[C@@H](NC(=O)OC(C)(C)C)C2)c(Cl)c1Cl  MIC (broth dilution; ATCC25922): > 32 µg/mL
CC(O)CSc1nnc(-c2cc3ccccc3o2)n1-c1ccccc1 (stereo not drawn)  MIC: 10000 µg/mL
Cc1[nH]c(C(=O)Nc2ccc(C(=O)NCC(=O)O)cc2N2CC[C@@H](N)C2)c(Cl)c1Cl.Cl  MIC (broth dilution; ATCC25922): > 32 µg/mL
O=C(C=Cc1ccc(O)c(O)c1)Oc1cccc2cccnc12  MIC (broth dilution; ATCC25922): 4 µg/mL
Cl.O=C(O)CNC(=O)c1ccc(NC(=O)c2cc(Br)c(Br)[nH]2)c(N2CCNCC2)c1  MIC (broth dilution; ATCC25922): > 32 µg/mL
CN[C@@H]1[C@@H](O[C@H]2O[C@H](CO)[C@@H](N)[C@H](O)[C@H]2O)OC2C[C@@H](N)[C@@H](O[C@H]3[C@H](O)[C@@H](O)[C@H](N)C[C@@H]3N)OC2[C@@H]1O (stereo partly drawn)  MIC (24 h): 2.5 to 5 µM
Cl.N[C@@H]1CCN(c2cc(C(=O)NCC(=O)O)ccc2NC(=O)c2cc(Br)c(Br)[nH]2)C1  MIC (broth dilution; ATCC25922): > 32 µg/mL
C[C@@H](O)[C@H]1C(=O)N2C(C(=O)O)=C(S[C@@H]3CN[C@H](C(=O)N(C)C)C3)[C@H](C)[C@H]12  MIC (broth dilution): ≤ 0.06 µg/mL
